Assay results: ChEMBL document CHEMBL2169781, “Discovery and biological evaluation of a novel class of dual microsomal prostaglandin E2 synthase-1/5-lipoxygenase inhibitors based on 2-[(4,6-diphenethoxypyrimidin-2-yl)thio]hexanoic acid” (J Med Chem, 2011)
One block for each molecule: values may come before it. Calls of active or inactive are those of the source. The rule behind the calls is not given here.

Experiments:
[1] = tested on: Radical scavenging activity; assay: Antioxidant activity assessed as DPPH radical scavenging activity at 100 uM; format: functional
In short: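 Non-enzymatic radical scavenging test: reduction of 1,1-diphenyl-2-picrylhydrazyl (DPPH) measured with test compound up to 100 μM; ascorbic acid and L-cysteine run as reference reductants.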

Prostaglandin E synthase = target: T1, Prostaglandin E synthase (Homo sapiens, UniProt O14684); assay: Inhibition of mPGES-1 in human IL-1beta-stimulated A549 cell microsomes assessed as reduction of PGE2 formation from PGH2 after 15 mins by RP-HPLC analysis; set-up: species or system Microsome
T1 sequence (O14684 whole entry): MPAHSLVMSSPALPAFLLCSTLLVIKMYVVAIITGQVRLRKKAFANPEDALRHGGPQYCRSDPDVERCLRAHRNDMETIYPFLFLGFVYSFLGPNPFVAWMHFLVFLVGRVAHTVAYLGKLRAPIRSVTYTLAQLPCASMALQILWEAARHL
In short: (§1)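 A549 cells in DMEM with 2% FCS for 16 h, induced with IL-1β (1 ng/mL) for 72 h, homogenized. Microsomal pellet (174 000 × g) diluted in 0.1 M potassium phosphate pH 7.4 with 2.5 mM glutathione, given compound or DMSO for 15 min. PGH₂ added (20 μM final), 1 min at 4 °C, stopped with FeCl₂/citric acid. PGE₂ by SPE and RP-HPLC (UV 195 nm), 11β-PGE₂ internal standard. Tested up to 10 μM; IC₅₀ reported only above 50% inhibition at 10 μM.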

[2] = target: T2, Prostaglandin E synthase (Homo sapiens) (UniProt O14684); assay: Inhibition of mPGES-1 in human IL-1beta-stimulated A549 cell microsomes assessed as residual activity by measuring reduction of PGE2 formation from PGH2 at 10 uM after 15 mins by RP-HPLC analysis; details: Microsome; in short: as §1
T2 sequence (whole entry): T1 sequence (O14684 whole entry)

[3] = target: T3, Polyunsaturated fatty acid 5-lipoxygenase (Homo sapiens, UniProt P09917); assay: Inhibition of human recombinant 5-lipoxygenase-mediated product formation from arachidonic acid after 5 to 10 mins by HPLC analysis
T3 sequence (P09917 whole entry): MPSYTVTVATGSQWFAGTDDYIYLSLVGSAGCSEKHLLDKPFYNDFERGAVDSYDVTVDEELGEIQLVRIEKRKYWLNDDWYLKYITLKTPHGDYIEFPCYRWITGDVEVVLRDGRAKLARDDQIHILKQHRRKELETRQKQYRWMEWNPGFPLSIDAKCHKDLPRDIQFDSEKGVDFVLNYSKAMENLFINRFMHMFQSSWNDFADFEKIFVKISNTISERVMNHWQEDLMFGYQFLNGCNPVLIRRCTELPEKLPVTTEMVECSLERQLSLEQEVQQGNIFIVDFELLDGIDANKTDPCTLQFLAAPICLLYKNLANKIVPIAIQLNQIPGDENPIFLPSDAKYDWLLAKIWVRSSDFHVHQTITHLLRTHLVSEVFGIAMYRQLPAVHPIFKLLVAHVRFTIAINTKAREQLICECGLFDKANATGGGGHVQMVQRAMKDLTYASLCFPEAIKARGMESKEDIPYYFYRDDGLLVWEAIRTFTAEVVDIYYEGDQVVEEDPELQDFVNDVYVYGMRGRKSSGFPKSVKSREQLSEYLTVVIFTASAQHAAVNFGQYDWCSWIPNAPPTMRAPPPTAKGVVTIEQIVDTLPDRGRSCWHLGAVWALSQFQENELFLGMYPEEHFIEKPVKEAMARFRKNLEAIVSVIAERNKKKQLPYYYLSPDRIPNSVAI
In short: (§2)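 Human 5-LO expressed in E. coli BL21 (pT3-5LO) at 37 °C, purified and used at once. Enzyme (0.5 μg/mL in PBS/EDTA with 1 mM ATP) preincubated with compound 5–10 min at 4 °C, prewarmed 30 s at 37 °C, started with 2 mM CaCl₂ + 20 μM AA (±1 μM 13(S)-HpODE), 10 min at 37 °C, stopped with cold methanol, products by HPLC.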

[4] = target: T4, Polyunsaturated fatty acid 5-lipoxygenase (Homo sapiens) (UniProt P09917); assay: Inhibition of human recombinant 5-lipoxygenase-mediated product formation from arachidonic acid assessed as remaining activity at 10 uM after 5 to 10 mins by HPLC analysis; in short: as §2
T4 sequence (whole entry): T3 sequence (P09917 whole entry)

[5] = Cytotoxicity in human polymorphonuclear leukocytes assessed as cell viability at 10 uM after 30 mins by MTT assay
[6] = target: T3, Polyunsaturated fatty acid 5-lipoxygenase; assay: Inhibition of 5-lipoxygenase-mediated 5(S)-H(p)ETE formation in A23187-stimulated human PMNL incubated 10 mins prior to A23187 challenge
[7] = target: Prostaglandin G/H synthase 1 (Ovis aries) (UniProt P05979); assay: Inhibition of ovine COX-1 mediated formation of 12-HHT from arachidonic acid assessed as remaining activity at 10 uM after 5 mins by HPLC analysis
[8] = target: Prostaglandin G/H synthase 2 (Homo sapiens) (UniProt P35354); assay: Inhibition of human recombinant COX-2 mediated formation of 12-HHT from arachidonic acid assessed as remaining activity at 10 uM after 5 mins by HPLC analysis
[9] = target: T4, Polyunsaturated fatty acid 5-lipoxygenase (Homo sapiens); assay: Selectivity ratio of IC50 for human recombinant 5-lipoxygenase in cell-free system to IC50 for 5-lipoxygenase-mediated 5(S)-H(p)ETE formation in A23187-stimulated PMNL
[10] = target: T5, Polyunsaturated fatty acid lipoxygenase ALOX15 (Homo sapiens) (UniProt P16050); assay: Inhibition of 15-lipoxygenase in A23187-stimulated human PMNL assessed as reduction of 15(S)-H(P)ETE formation preincubated 15 mins by RP-HPLC analysis in presence of exogenous arachidonic acid
T5 sequence (whole entry): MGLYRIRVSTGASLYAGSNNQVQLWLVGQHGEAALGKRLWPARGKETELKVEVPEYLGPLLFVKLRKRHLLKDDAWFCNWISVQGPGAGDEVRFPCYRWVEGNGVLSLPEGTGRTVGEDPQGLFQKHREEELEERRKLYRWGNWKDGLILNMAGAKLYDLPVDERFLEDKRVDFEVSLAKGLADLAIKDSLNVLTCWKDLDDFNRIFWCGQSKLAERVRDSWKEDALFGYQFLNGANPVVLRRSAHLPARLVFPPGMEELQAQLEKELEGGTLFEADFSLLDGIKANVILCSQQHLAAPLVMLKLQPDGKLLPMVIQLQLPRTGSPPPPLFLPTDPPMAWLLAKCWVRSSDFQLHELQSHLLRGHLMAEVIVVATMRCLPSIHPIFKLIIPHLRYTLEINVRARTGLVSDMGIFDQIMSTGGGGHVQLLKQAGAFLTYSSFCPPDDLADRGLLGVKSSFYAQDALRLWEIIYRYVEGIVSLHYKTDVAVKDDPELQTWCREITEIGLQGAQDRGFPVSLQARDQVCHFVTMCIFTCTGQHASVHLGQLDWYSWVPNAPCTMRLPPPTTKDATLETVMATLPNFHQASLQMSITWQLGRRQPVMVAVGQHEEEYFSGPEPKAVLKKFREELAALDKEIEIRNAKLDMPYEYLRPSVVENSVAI
In short: (§3)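 Freshly isolated human PMNL (5 × 10⁶/mL in PBS pH 7.4 with 1 mg/mL glucose and 1 mM CaCl₂) preincubated with compound 15 min at 37 °C, then stimulated with 2.5 μM A23187 plus exogenous AA for 10 min at 37 °C. Stopped with methanol, PGB₁ added as internal standard, extracted, HPLC: 15(S)-H(p)ETE taken as 15-LO product, 12(S)-H(p)ETE as 12-LO product (platelet-type 12-LO from PMNL-adherent platelets).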

[11] = target: T6, Polyunsaturated fatty acid lipoxygenase ALOX12 (Homo sapiens) (UniProt P18054); assay: Inhibition of 12-lipoxygenase in A23187-stimulated human PMNL assessed as reduction of 12(S)-H(P)ETE formation preincubated 15 mins by RP-HPLC analysis in presence of exogenous arachidonic acid; in short: as §3
T6 sequence (whole entry): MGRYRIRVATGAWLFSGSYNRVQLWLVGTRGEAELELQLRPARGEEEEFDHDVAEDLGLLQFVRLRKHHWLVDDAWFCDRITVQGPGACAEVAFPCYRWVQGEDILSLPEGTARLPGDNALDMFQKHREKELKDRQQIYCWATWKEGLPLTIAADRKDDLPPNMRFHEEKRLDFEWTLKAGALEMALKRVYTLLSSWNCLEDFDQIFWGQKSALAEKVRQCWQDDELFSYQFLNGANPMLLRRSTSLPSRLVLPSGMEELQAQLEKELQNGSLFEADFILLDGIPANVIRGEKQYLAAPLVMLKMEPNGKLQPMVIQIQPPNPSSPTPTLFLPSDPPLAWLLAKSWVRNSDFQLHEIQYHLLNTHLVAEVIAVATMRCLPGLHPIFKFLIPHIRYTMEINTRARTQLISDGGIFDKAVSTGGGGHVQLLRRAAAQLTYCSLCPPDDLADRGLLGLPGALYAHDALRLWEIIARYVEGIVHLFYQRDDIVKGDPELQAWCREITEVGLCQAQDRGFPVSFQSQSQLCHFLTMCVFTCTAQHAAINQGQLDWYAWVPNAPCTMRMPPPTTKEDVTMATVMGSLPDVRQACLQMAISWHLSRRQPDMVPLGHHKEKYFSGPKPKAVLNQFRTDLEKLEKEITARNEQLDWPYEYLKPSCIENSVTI

[12] = target: T4, Polyunsaturated fatty acid 5-lipoxygenase (Homo sapiens); assay: Inhibition of human recombinant 5-lipoxygenase-mediated product formation from arachidonic acid assessed as remaining activity at 1 uM after 5 to 10 mins by HPLC analysis; in short: as §2
[13] = target: T5, Polyunsaturated fatty acid lipoxygenase ALOX15 (Homo sapiens); assay: Inhibition of 15-lipoxygenase in A23187-stimulated human PMNL assessed as reduction of 15(S)-H(P)ETE formation up to 10 uM preincubated 15 mins by RP-HPLC analysis in presence of exogenous arachidonic acid; in short: as §3
[14] = target: T6, Polyunsaturated fatty acid lipoxygenase ALOX12 (Homo sapiens); assay: Inhibition of 12-lipoxygenase in A23187-stimulated human PMNL assessed as reduction of 12(S)-H(P)ETE formation up to 10 uM preincubated 15 mins by RP-HPLC analysis in presence of exogenous arachidonic acid; in short: as §3
[15] = target: T3, Polyunsaturated fatty acid 5-lipoxygenase; assay: Inhibition of 5-lipoxygenase in human PMNL S100 supernatant assessed as inhibition of enzyme product formation preincubated for 5 to 10 mins before arachidonic acid addition by HPLC analysis
In short: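 PMNL (5 × 10⁶/mL in PBS/1 mM EDTA) sonicated, centrifuged 100 000 × g for 1 h at 4 °C. S100 diluted in PBS/EDTA with 1 mM ATP, ±1 mM DTT, and preincubated with compound or 0.3% DMSO 5–10 min at 4 °C. Prewarmed 30 s at 37 °C, started with 2 mM CaCl₂ + 20 μM AA, 10 min at 37 °C, stopped with cold methanol, 5-LO products by HPLC.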

[16] = target: T3, Polyunsaturated fatty acid 5-lipoxygenase; assay: Inhibition of 5-lipoxygenase-mediated 5(S)-H(p)ETE formation in fMLP-stimulated human PMNL incubated 10 mins prior to fMLP challenge

SMILES: N[C@@H](CS)C(=O)O
- Activity [1]: Active

SMILES: O=C1O[C@H]([C@@H](O)CO)C(O)=C1O
- Activity [1]: Active

SMILES: CCCCCCC(Sc1nc(OCCc2ccccc2)cc(OCCc2ccccc2)n1)C(=O)O (stereo unspecified)
- IC50 (Prostaglandin E synthase): 2000 nM
- IC50 [3]: 2800 nM
- inhibition [13]: inactive
- inhibition [14]: inactive
- IC50 [15]: 12500 nM
- Activity [1]: inactive
- IC50 [16]: 400 nM

More lines, main results first:

- IC50 (Prostaglandin E synthase): > 10000 nM
- Activity [2]: 74%
- IC50 [3]: 10000 nM
- Activity [4]: 55.5%
- IC50 [6]: 400 nM
- Activity [7]: 92.3%
- Activity [8]: 106%
- Ratio IC50 [9]: > 20
SMILES: CCCC/C(=C\c1cc(OCCC2CCCCC2)ccc1OCc1ccc(C(F)(F)F)cc1)C(=O)O
- Activity [5]: Non-toxic

- inhibition [10]: inactive
- inhibition [11]: inactive
SMILES: Cc1ccc(-c2cc(C(F)(F)F)nn2-c2ccc(S(N)(=O)=O)cc2)cc1

- inhibition [12]: inactive
SMILES: CC(C)c1ccc2c(c1)c(SC(C)(C)C)c(CC(C)(C)C(=O)O)n2Cc1ccc(Cl)cc1
